This is an account of results in ChEMBL document CHEMBL1811752, “Synthesis and pharmacological characterization of bicyclic triple reuptake inhibitor 3-aryl octahydrocyclopenta[c]pyrrole analogues” (J Med Chem, 2011).

Series [1] addresses Sodium-dependent serotonin transporter (Homo sapiens, UniProt P31645). The series is described as follows: Inhibition of serotonin reuptake at SERT expressed in HEK293 cells. In kind it is cell-based.
The target of series [2] is Sodium-dependent noradrenaline transporter (Homo sapiens, UniProt P23975). The series can be described thus: Inhibition of norepinephrine reuptake at NET expressed in MDCK cells. Type of series: cell-based.
For series [3], the target named is Sodium-dependent dopamine transporter (Homo sapiens, UniProt Q01959). The series is described as follows: Inhibition of dopamine reuptake at DAT expressed in CHO-K1 cells. Type of series: cell-based.
Series [4] can be described thus: Half life in human liver microsomes at 3 uM by LC-MS/MS analysis. In kind it is ADME, Microsome. In outline:
(§1)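 Human or mouse liver microsomes (0.5 mg/mL) incubated with 3 μM compound at 37 °C. Reaction started with NADPH and stopped with methanol containing internal standard. Loss of compound followed over 45 min by LC-MS/MS. Peak area ratio to internal standard plotted against time and the slope of the line taken.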

A short description of series [5]: Half life in mouse liver microsomes at 3 uM by LC-MS/MS analysis. In kind it is ADME, Microsome. In a few lines: as §1
On the technique in general: Liver microsomes are a subcellular fraction often used to study metabolism.

Series [6] addresses Cytochrome P450 2D6 (Homo sapiens, UniProt P10635). The series can be described thus: Inhibition of CYP2D6 in human liver microsomes by LC-MS/MS analysis. In kind it is ADME, Microsome. In a few lines: (§2)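 Human liver microsomes incubated with isoform-specific substrates and compound, typically 0.1–25 μM. Metabolite formation read by LC-MS/MS, […]. IC50 calculated from the decrease in metabolite formation relative to vehicle control.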

Series [7] addresses T1, CYP1A (Homo sapiens, UniProt P04798+P05177).
T1 sequence (P04798 whole entry): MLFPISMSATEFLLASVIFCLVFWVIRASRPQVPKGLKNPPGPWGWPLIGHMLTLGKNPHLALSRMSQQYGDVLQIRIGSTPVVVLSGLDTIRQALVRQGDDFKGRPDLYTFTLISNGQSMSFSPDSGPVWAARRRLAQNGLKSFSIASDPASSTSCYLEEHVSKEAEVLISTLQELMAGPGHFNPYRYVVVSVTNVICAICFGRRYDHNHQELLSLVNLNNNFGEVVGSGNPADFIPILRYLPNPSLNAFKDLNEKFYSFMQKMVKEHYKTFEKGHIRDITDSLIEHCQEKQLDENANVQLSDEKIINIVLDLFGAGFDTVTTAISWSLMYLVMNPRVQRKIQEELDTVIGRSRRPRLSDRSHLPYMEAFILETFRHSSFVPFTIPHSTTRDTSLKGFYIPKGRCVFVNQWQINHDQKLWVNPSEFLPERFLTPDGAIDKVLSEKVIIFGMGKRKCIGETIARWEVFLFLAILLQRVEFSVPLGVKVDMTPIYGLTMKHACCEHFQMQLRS
T1 sequence (P05177 whole entry): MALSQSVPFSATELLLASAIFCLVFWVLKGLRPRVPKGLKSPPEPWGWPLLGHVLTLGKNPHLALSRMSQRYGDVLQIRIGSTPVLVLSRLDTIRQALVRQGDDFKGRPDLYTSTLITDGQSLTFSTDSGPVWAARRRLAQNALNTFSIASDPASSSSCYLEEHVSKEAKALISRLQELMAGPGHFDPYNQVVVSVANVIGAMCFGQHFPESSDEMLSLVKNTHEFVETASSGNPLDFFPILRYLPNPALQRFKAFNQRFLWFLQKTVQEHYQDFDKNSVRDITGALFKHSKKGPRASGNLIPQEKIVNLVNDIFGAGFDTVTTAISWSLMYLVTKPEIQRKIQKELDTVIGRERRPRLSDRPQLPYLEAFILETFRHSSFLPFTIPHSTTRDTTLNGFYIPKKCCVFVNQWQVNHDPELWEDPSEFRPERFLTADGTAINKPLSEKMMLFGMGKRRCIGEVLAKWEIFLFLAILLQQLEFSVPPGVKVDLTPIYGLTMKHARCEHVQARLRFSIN
The series is described as follows: Inhibition of CYP1A in human liver microsomes by LC-MS/MS analysis. In kind it is ADME, Microsome. In outline:
as §2

For series [8], the target named is Cytochrome P450 2C9 (Homo sapiens, UniProt P11712). The series is described as follows: Inhibition of CYP2C9 in human liver microsomes by LC-MS/MS analysis. In kind it is ADME, Microsome. In a few lines:
as §2

Series [9] deals with Cytochrome P450 2C19 (Homo sapiens, UniProt P33261). The series is described as follows: Inhibition of CYP2C19 in human liver microsomes by LC-MS/MS analysis. In kind it is ADME, Microsome. In outline:
as §2

In series [10] the target is Cytochrome P450 3A4 (Homo sapiens, UniProt P08684). The series can be described thus: Inhibition of CYP3A4 in human liver microsomes by LC-MS/MS analysis. Type of series: ADME, Microsome. In a few lines:
as §2

Sequence of Sodium-dependent dopamine transporter (Q01959 whole entry): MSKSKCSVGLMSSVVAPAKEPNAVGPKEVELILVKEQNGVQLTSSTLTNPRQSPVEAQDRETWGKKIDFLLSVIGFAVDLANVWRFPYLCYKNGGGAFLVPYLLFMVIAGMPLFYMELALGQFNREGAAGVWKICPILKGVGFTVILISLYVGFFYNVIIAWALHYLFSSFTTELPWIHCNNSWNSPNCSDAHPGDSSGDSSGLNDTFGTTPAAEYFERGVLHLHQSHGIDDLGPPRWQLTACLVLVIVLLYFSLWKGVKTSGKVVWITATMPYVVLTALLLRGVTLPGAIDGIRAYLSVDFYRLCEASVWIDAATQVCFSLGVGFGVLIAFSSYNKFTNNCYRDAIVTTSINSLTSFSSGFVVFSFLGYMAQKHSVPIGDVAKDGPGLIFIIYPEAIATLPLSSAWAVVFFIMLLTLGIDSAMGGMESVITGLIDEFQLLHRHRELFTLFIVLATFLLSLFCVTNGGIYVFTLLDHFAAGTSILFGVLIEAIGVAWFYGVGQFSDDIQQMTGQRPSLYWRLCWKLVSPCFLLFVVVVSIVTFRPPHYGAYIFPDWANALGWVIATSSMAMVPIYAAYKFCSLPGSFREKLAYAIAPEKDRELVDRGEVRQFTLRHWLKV
Sequence of Cytochrome P450 2C19 (P33261 whole entry): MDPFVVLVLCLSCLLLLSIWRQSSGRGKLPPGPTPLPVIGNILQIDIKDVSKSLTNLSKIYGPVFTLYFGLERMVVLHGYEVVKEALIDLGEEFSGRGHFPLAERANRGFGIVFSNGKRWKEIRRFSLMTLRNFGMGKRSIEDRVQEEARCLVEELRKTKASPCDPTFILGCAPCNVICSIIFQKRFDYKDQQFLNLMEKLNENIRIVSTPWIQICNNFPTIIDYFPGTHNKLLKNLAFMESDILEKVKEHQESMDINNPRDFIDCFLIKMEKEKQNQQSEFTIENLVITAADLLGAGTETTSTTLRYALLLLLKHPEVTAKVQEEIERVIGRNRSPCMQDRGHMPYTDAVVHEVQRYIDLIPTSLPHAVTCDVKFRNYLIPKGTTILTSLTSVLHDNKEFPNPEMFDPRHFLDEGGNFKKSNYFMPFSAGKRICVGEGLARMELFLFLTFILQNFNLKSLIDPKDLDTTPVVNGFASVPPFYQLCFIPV
Sequence of Cytochrome P450 2C9 (P11712 whole entry): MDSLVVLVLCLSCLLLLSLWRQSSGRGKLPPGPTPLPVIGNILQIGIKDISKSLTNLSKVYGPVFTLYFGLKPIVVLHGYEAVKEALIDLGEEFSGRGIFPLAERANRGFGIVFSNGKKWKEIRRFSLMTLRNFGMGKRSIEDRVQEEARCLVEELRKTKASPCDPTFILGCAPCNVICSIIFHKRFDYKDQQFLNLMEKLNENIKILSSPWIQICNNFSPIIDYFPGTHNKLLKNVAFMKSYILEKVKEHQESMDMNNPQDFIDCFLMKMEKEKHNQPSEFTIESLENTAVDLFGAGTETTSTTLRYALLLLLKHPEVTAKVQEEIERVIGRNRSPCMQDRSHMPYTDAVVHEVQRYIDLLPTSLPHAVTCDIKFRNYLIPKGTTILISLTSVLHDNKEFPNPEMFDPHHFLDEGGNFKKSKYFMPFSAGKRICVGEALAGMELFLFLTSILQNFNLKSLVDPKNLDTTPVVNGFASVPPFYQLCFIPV
Sequence of Sodium-dependent serotonin transporter (P31645 whole entry): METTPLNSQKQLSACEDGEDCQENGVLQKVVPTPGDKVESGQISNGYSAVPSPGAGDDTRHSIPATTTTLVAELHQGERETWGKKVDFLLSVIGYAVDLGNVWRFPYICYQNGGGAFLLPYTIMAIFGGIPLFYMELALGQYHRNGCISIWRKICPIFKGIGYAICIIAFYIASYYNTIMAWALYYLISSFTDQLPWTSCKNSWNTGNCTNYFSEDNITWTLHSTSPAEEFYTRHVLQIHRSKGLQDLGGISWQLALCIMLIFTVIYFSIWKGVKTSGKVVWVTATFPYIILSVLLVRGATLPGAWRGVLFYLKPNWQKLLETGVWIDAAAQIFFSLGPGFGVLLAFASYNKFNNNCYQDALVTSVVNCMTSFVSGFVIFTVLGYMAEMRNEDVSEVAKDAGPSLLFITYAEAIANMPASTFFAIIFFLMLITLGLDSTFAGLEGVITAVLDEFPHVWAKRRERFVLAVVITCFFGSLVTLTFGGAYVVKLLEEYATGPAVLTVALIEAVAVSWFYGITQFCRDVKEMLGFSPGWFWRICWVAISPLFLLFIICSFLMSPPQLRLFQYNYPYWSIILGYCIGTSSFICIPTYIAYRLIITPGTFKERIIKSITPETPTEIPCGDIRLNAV
Sequence of Sodium-dependent noradrenaline transporter (P23975 whole entry): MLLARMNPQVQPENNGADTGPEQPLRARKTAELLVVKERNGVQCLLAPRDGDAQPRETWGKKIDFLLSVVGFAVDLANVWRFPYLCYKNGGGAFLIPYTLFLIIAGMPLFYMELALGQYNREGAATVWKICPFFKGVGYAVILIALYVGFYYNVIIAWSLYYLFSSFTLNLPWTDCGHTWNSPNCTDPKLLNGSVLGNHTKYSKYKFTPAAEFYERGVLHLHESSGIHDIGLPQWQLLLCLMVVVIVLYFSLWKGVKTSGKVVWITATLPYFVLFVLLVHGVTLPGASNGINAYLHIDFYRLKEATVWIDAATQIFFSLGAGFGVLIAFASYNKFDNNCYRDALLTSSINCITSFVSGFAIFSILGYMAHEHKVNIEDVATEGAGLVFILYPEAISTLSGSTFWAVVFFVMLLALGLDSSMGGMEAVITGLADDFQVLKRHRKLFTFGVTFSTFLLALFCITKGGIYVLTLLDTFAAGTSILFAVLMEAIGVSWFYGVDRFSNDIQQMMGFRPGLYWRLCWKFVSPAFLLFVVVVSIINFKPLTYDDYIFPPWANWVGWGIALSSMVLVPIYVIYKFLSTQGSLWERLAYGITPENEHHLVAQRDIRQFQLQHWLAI
Sequence of Cytochrome P450 2D6 (P10635 whole entry, canonical isoform): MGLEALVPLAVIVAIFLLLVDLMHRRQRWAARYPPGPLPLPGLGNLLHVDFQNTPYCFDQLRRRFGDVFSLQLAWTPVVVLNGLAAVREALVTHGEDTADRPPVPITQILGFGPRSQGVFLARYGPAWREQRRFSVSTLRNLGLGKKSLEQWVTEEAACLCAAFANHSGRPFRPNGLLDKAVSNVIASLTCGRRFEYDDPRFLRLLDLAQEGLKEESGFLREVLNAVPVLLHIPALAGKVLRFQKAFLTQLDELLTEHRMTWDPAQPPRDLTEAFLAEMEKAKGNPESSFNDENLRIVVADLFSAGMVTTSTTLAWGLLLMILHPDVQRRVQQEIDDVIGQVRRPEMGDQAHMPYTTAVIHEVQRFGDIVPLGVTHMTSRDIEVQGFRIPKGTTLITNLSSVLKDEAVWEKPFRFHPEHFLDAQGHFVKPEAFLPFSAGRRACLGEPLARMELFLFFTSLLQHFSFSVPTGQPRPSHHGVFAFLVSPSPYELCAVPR
Sequence of Cytochrome P450 3A4 (P08684 whole entry): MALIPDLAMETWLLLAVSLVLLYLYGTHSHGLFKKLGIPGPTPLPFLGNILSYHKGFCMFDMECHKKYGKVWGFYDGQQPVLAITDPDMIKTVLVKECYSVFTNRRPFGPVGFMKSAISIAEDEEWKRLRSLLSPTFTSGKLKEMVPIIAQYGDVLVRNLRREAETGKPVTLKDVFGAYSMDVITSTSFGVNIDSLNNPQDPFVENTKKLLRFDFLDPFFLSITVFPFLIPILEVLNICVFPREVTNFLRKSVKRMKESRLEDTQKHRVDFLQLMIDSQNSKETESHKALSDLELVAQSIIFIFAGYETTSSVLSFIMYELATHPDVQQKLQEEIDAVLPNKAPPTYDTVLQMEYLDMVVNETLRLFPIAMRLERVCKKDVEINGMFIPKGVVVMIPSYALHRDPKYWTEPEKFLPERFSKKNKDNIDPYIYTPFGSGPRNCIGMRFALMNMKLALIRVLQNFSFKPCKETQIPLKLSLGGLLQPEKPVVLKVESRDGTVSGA

On to `Clc1ccc([C@]23CCCC[C@@H]2CNC3)cc1Cl` (racemic; 19a), for which the IC50 (as a rule, the concentration needed to halve the response being measured) is 1820 nM in series [1], 6030 nM in series [2] and 1020 nM in series [3].

With `CN1C[C@H]2CCCC[C@@]2(Cc2ccc(Cl)c(Cl)c2)C1` (stereo in doubt), the IC50 is 5.5 nM in series [1], 3800 nM in [2], 479 nM in [3] and less than 0.05 µM in series [6]. The values for the half-life at 3 µM in series [4] and in series [5] were 121 min and 25 min, respectively.

Take `CN1C[C@@H]2CCC[C@]2(c2ccc(F)c(F)c2)C1` (racemic): the IC50 in [1] is 1100 nM; in series [2], 6460 nM; in series [3] it was 2820 nM.

Turning to `Clc1ccc(C[C@@]23CCCC[C@@H]2CNC3)cc1Cl`, the IC50 in series [1] is 49 nM; in series [2], 2950 nM; in series [3], 158 nM; in series [6], less than 0.05 µM. Also, the half-life at 3 µM in series [4] and in series [5] was greater than 300 min each time.

For the compound `CN1C[C@H]2CCCC[C@@]2(c2ccc3ccccc3c2)C1`, the IC50 was 12.6 nM in [1], 537 nM in [2], 61.7 nM in series [3] and 13.6 µM in series [6]. The values for the half-life at 3 µM in series [4] and in [5] were 17 min and 7 min, respectively.

For the compound `COc1ccc([C@]23CCCC[C@H]2CN(C)C3)cc1OC` (racemic), the figures for the IC50 in [1], in series [2] and in series [3] were 34.7 nM, 5890 nM and 9770 nM, respectively.

With `CN1C[C@@H]2CCCC[C@]2(c2ccc(F)c(F)c2)C1` (racemic), the IC50 in [1] is 1230 nM; in [2], 2340 nM; in series [3], 417 nM.

Take `CN1C[C@H]2CCCC[C@@]2(c2cccc3ccccc23)C1`: the IC50 in [1] was 33.1 nM; in series [2], 204 nM; in series [3], 2450 nM.

Take `COc1cccc([C@]23CCC[C@H]2CN(C)C3)c1` (racemic): the IC50 in series [1] was 692 nM; in [2], greater than 10000 nM; in [3], greater than 10000 nM.

In the case of `CN1C[C@@H]2CCC[C@]2(c2ccc(Cl)c(Cl)c2)C1` (racemic), the IC50 in [1] is 8.91 nM; in series [2], 24 nM; in [3], 67.6 nM.

For `COc1cccc([C@]23CCCC[C@H]2CN(C)C3)c1` (racemic), the IC50 in [1] is 148 nM; in series [2], 2450 nM; in series [3] it was 3390 nM.

With `c1ccc2cc([C@@]34CCC[C@@H]3CNC4)ccc2c1`, the 50% inhibitory concentration (IC50) is 120 nM in series [1]; 60.3 nM in series [2]; 30.2 nM in series [3]; 710 nM in series [7]; 14.4 µM in series [8]; 7.19 µM in series [9]. Also, the IC50 came out at 10.8 µM in series [6] and 10.7 µM in series [10]. Moreover, the results for the half-life at 3 µM in [4] and in series [5] were 28 min and 56 min, respectively.

As to `CN1C[C@@H]2CCCC[C@]2(c2cccc3ccccc23)C1` (racemic), the IC50 was 162 nM in series [1], 417 nM in series [2] and 1320 nM in series [3].

Consider `CN1C[C@@H]2CCCC[C@]2(c2ccc3ccccc3c2)C1` (racemic), for which the IC50 was 4.79 nM in series [1], 537 nM in [2] and 20.4 nM in [3].

For the compound `COc1ccc([C@]23CCCC[C@H]2CN(C)C3)cc1` (racemic), the IC50 in series [1] is 129 nM; in series [2], 14100 nM; in series [3], 1000 nM.

Take `Clc1ccc([C@]23CCCC[C@H]2CNC3)cc1Cl` (racemic): the IC50 was 115 nM in [1], 112 nM in [2] and 204 nM in series [3].

With `CN1C[C@@H]2CCCC[C@]2(Cc2ccc(Cl)c(Cl)c2)C1` (stereo in doubt), the IC50 in [1] was 339 nM; in series [2] it was 4470 nM; in [3] it was 490 nM.

On to `CN1C[C@@H]2CCC[C@]2(c2ccc3ccccc3c2)C1` (racemic), for which the results for the IC50 in series [1], in series [2] and in series [3] were 3.55 nM, 468 nM and 100 nM, respectively.

Consider `CN1C[C@@H]2CCCC[C@]2(c2cccc3ccccc23)C1`, for which the values for the IC50 in [1], in series [2] and in [3] were 977 nM, greater than 10000 nM and 3310 nM, respectively.

As to `CN1C[C@@H]2CCC[C@]2(c2cc(Cl)cc(Cl)c2)C1` (racemic), the IC50 is 331 nM in [1], 4270 nM in series [2] and 9770 nM in [3].

Regarding `c1ccc2cc([C@]34CCC[C@H]3CNC4)ccc2c1`, the IC50 in series [1] was 13.5 nM; in series [2], 14.1 nM; in series [3], 33.9 nM; in series [7], 4130 nM; in series [8], greater than 25 µM; in [9], greater than 25 µM. The IC50 in series [6] turned out to be 9.42 µM; in series [10], 2.65 µM. Also, the results for the half-life at 3 µM in [4] and in series [5] were 25 min and 26 min, respectively.

In the case of `COc1ccc([C@]23CCC[C@H]2CN(C)C3)cc1` (racemic), the values for the IC50 in series [1], in series [2] and in [3] were 4.47 nM, greater than 10000 nM and greater than 10000 nM, respectively.

For `Clc1ccc([C@]23CCCC[C@@H]2CNC3)cc1Cl` (racemic; 19b), the IC50 in series [1] was 1910 nM; in series [2], 2140 nM; in series [3], 457 nM.

Regarding `CN1C[C@@H]2CCCC[C@]2(c2ccc3ccccc3c2)C1`, the IC50 is 6.92 nM in series [1], 724 nM in series [2], 309 nM in series [3] and 0.56 µM in [6]. Moreover, the half-life (usually how long it takes for the measured level to halve) at 3 µM is 46 min in series [4] and 18 min in series [5].

Take `CN1C[C@@H]2CCCC[C@]2(c2ccccc2)C1` (racemic): the IC50 in series [1] is 724 nM; in [2], 562 nM; in series [3] it was 1580 nM.

`CN1C[C@H]2CCC[C@@]2(c2ccc3ccccc3c2)C1`: the IC50 in series [1] was 14.5 nM; in series [2] it was 191 nM; in series [3] it was 28.8 nM; in series [6] it was 12.8 µM. Also, the half-life at 3 µM amounted to 19 min in [4] and 18 min in series [5].

For the compound `CN1C[C@@H]2CCC[C@]2(c2ccc3ccccc3c2)C1`, the IC50 in series [1] is 2.29 nM; in series [2], 209 nM; in series [3], 182 nM; in [6], 2.61 µM. Besides, the values for the half-life at 3 µM in [4] and in [5] were 36 min and 18 min, respectively.

As for `CN1C[C@@H]2CCC[C@]2(c2ccc(Cl)c(Cl)c2)C1` (single isomer, unassigned), the 50% inhibitory concentration (IC50) was 83.2 nM in series [1]; 95.5 nM in series [2]; 47.9 nM in series [3]; 1490 nM in series [7]; 9.83 µM in [8]; 2.22 µM in [9]. Also, the IC50 in [6] came out at 4.35 µM; in series [10] it was 12.7 µM. For the same compound, the figures for the half-life at 3 µM in [4] and in [5] were 28 min and 27 min, respectively.

For the compound `Clc1ccc(C[C@]23CCCC[C@H]2CNC3)cc1Cl`, the IC50 in series [1] is 661 nM; in [2], 5370 nM; in series [3], 501 nM.

Regarding `CN1C[C@@H]2CCCC[C@]2(c2ccc(Cl)cc2Cl)C1` (racemic), the IC50 in series [1] was 347 nM; in [2] it was 912 nM; in series [3], 1290 nM.
